# Laboratory results: PubChem BioAssay AID624017 (Broad Institute, 2012)
# System: ldlA[mSR-BI] cells, [3H]cholesterol efflux to HDL
# Experiment: free cholesterol efflux blockade in ldlA[mSR-BI] cells – [3H]cholesterol, powder samples, set 2, mechanism study for SR-BI HDL uptake inhibitor project, dose response (AID 624017)
# Procedure, shortened: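 Dosing – 0.5% DMSO vehicle · Material – ldlA[mSR-BI] cells prelabelled with [3H]cholesterol · Incubation – 2-day label, 24 h equilibration, 1 h compound pretreatment, 2 h efflux · Signal – scintillation counting of medium and lysate [3H] · Probe or stimulus – HDL as cholesterol acceptor, 100 µg/mL final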
compound,measurement,value
CC(C)NC(=O)Nc1ccc2c(c1)C(=O)N([C@H](C)CO)C[C@@H](C)[C@H](CN(C)S(=O)(=O)c1ccc(Cl)cc1)O2,IC50,250 nM
